Reference: ChEMBL document CHEMBL3616437, “Thiazole compounds with activity against Cryptococcus gattii and Cryptococcus neoformans in vitro” (Eur J Med Chem, 2015)
The source made the active and inactive calls. No cut-off for these calls is given here.

Tests used:
[1] = system: Cryptococcus neoformans; experiment: Post-antifungal activity against Cryptococcus neoformans CN31 assessed as organism required time to achieve cell population of 10^4 cells/ml at 0.9 uM treated for 1 hr by MTT assay in presence of 0.05 uM amphotericin B; type: functional
[2] = system: Cryptococcus neoformans; experiment: Antifungal activity against Cryptococcus neoformans 5396 assessed as reduction in cell viability at 0.9 uM after 6 to 72 hrs by MTT assay; type: functional
[3] = system: Cryptococcus neoformans; experiment: Antifungal activity against Cryptococcus neoformans CN31 assessed as reduction in cell viability at 0.9 uM after 6 to 72 hrs by MTT assay; type: functional
[4] = system: Cryptococcus neoformans; experiment: Post-antifungal activity against Cryptococcus neoformans CN31 assessed as organism required time to achieve cell population of 10^4 cells/ml at 0.9 uM treated for 1 hr by MTT assay; type: functional
[5] = system: Cryptococcus neoformans; experiment: Antifungal activity against Cryptococcus neoformans VM-MCMMPI assessed as reduction in cell viability at 0.9 uM after 6 to 72 hrs by MTT assay; type: functional
[6] = system: Cryptococcus gattii species complex; experiment: Antifungal activity against Cryptococcus gattii 196L/03 assessed as reduction in ergosterol content at MIC after 24 hrs by spectrophotometric analysis in presence of amphotericin B; type: functional, organism-based; details: Cryptococcus bacillisporus
Outline: (§1)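 Pellet washed and weighed, then saponified in 25% ethanolic KOH at 85°C for 1 h. Extracted with water and n-heptane, read at 282 and 230 nm. Ergosterol taken from a standard curve and expressed as % of growth control.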

[7] = system: Cryptococcus neoformans; experiment: Antifungal activity against Cryptococcus neoformans F10 assessed as reduction in cell viability at 0.9 uM after 6 to 72 hrs by MTT assay; type: functional
[8] = system: Cryptococcus neoformans; experiment: Antifungal activity against Cryptococcus neoformans WP assessed as reduction in cell viability at 0.9 uM after 6 to 72 hrs by MTT assay; type: functional
[9] = system: Cryptococcus gattii species complex; experiment: Post-antifungal activity against Cryptococcus gattii L27/01 assessed as organism required time to achieve cell population of 10^4 cells/ml at 0.45 uM treated for 1 hr by MTT assay; type: functional, Cryptococcus bacillisporus
[10] = system: Cryptococcus gattii species complex; experiment: Antifungal activity against Cryptococcus gattii L27/01 assessed as reduction in ergosterol content at MIC after 24 hrs by spectrophotometric analysis in presence of amphotericin B; type: functional, organism-based; details: Cryptococcus bacillisporus; outline: as §1
[11] = system: Cryptococcus neoformans; experiment: Antifungal activity against Cryptococcus neoformans ATCC 28957 assessed as reduction in cell viability at 0.9 uM after 6 to 72 hrs by MTT assay; type: functional
[12] = system: Cryptococcus neoformans; experiment: Antifungal activity against Cryptococcus neoformans ATCC 62066 assessed as reduction in cell viability at 26 uM after 6 to 72 hrs by MTT assay; type: functional
Outline: (§2)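 Time-kill setup: colonies from two 48 h, 35°C SDA passages were suspended in saline to 70% transmittance at 530 nm. They were then diluted to 1-5 x10^3 cells/mL in RPMI with L-glutamine buffered to pH 7.0 with 0.165 M MOPS. Plates were incubated at 35°C for 0-72 h, then MTT (5.0 mg/mL) was added for 3 h. After isopropanol, absorbance was read at 490 nm. Drug-free controls were included, results were confirmed by SDA colony counts, and assays were run in triplicate.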

[13] = system: Cryptococcus neoformans; experiment: Antifungal activity against Cryptococcus neoformans CN31 assessed as reduction in cell viability at 26 uM after 6 to 72 hrs by MTT assay; type: functional; outline: as §2
[14] = system: Cryptococcus neoformans; experiment: Antifungal activity against Cryptococcus neoformans VM-MCMMPI assessed as reduction in cell viability at 26 uM after 6 to 72 hrs by MTT assay; type: functional; outline: as §2
[15] = system: Cryptococcus gattii species complex; experiment: Antifungal activity against Cryptococcus gattii ICB181 assessed as reduction in cell viability at 26 uM after 6 to 72 hrs by MTT assay; type: functional, Cryptococcus bacillisporus; outline: as §2
[16] = system: Cryptococcus gattii species complex; experiment: Antifungal activity against Cryptococcus gattii 1913ER assessed as reduction in cell viability at 26 uM after 6 to 72 hrs by MTT assay; type: functional, Cryptococcus bacillisporus; outline: as §2
[17] = system: Cryptococcus gattii species complex; experiment: Antifungal activity against Cryptococcus gattii 135L/03 assessed as reduction in cell viability at 26 uM after 6 to 72 hrs by MTT assay; type: functional, Cryptococcus bacillisporus; outline: as §2
[18] = system: Cryptococcus neoformans; experiment: Antifungal activity against Cryptococcus neoformans ATCC 28957 assessed as reduction in cell viability at 26 uM after 6 to 72 hrs by MTT assay; type: functional; outline: as §2
[19] = system: Cryptococcus neoformans; experiment: Antifungal activity against Cryptococcus neoformans 5396 assessed as reduction in cell viability at 26 uM after 6 to 72 hrs by MTT assay; type: functional; outline: as §2
[20] = system: Cryptococcus bacillisporus; experiment: Antifungal activity against Cryptococcus gattii ATCC 32608 assessed as reduction in cell viability at 26 uM after 6 to 72 hrs by MTT assay; type: functional; outline: as §2
[21] = system: Cryptococcus neoformans; experiment: Antifungal activity against Cryptococcus gattii ATCC 24065 assessed as reduction in cell viability at 26 uM after 6 to 72 hrs by MTT assay; type: functional, Cryptococcus bacillisporus; outline: as §2
[22] = system: Cryptococcus neoformans; experiment: Antifungal activity against Cryptococcus neoformans 96806 assessed as reduction in cell viability at 26 uM after 6 to 72 hrs by MTT assay; type: functional; outline: as §2
[23] = system: Cryptococcus neoformans; experiment: Antifungal activity against Cryptococcus neoformans F10 assessed as reduction in cell viability at 26 uM after 6 to 72 hrs by MTT assay; type: functional; outline: as §2
[24] = system: Cryptococcus gattii species complex; experiment: Antifungal activity against Cryptococcus gattii LMM818 assessed as reduction in cell viability at 26 uM after 6 to 72 hrs by MTT assay; type: functional, Cryptococcus bacillisporus; outline: as §2
[25] = system: Cryptococcus neoformans; experiment: Antifungal activity against Cryptococcus neoformans 27JF assessed as reduction in cell viability at 0.12 uM after 6 to 72 hrs by MTT assay; type: functional
[26] = system: Cryptococcus bacillisporus; experiment: Antifungal activity against Cryptococcus gattii ATCC 32608 assessed as reduction in cell viability after at 0.12 uM 6 to 72 hrs by MTT assay; type: functional
[27] = system: Cryptococcus gattii species complex; experiment: Antifungal activity against Cryptococcus gattii 196L/03 assessed as reduction in cell viability at 0.12 uM after 6 to 72 hrs by MTT assay; type: functional, Cryptococcus bacillisporus
[28] = system: Cryptococcus gattii species complex; experiment: Antifungal activity against Cryptococcus gattii LMM818 assessed as reduction in cell viability at 0.12 uM after 6 to 72 hrs by MTT assay; type: functional, Cryptococcus bacillisporus
[29] = system: Cryptococcus gattii species complex; experiment: Antifungal activity against Cryptococcus gattii L27/01 assessed as reduction in cell viability at 0.12 uM after 6 to 72 hrs by MTT assay; type: functional, Cryptococcus bacillisporus
[30] = system: Cryptococcus neoformans; experiment: Antifungal activity against Cryptococcus neoformans 96806 assessed as reduction in cell viability at 0.12 uM after 6 to 72 hrs by MTT assay; type: functional
[31] = system: Cryptococcus neoformans; experiment: Antifungal activity against Cryptococcus neoformans ATCC 28957 assessed as reduction in cell viability at 0.12 uM after 6 to 72 hrs by MTT assay; type: functional
[32] = system: Cryptococcus neoformans; experiment: Antifungal activity against Cryptococcus neoformans ATCC 24067 assessed as reduction in cell viability at 0.12 uM after 6 to 72 hrs by MTT assay; type: functional
[33] = system: Cryptococcus neoformans; experiment: Antifungal activity against Cryptococcus neoformans WP assessed as reduction in cell viability at 0.12 uM after 6 to 72 hrs by MTT assay; type: functional
[34] = system: Cryptococcus gattii species complex; experiment: Antifungal activity against Cryptococcus gattii 1913ER assessed as reduction in cell viability at 0.12 uM after 6 to 72 hrs by MTT assay; type: functional, Cryptococcus bacillisporus
[35] = system: Cryptococcus neoformans; experiment: Antifungal activity against Cryptococcus neoformans 28JF assessed as reduction in cell viability at 1.9 uM after 6 to 72 hrs by MTT assay; type: functional
[36] = system: Cryptococcus neoformans; experiment: Antifungal activity against Cryptococcus neoformans 96806 assessed as reduction in cell viability at 1.9 uM after 6 to 72 hrs by MTT assay; type: functional

In the case of `COc1ccc(-c2csc(N/N=C(\C)CCO)n2)cc1`, the Time [1] is reported as 2.1 h, the Activity [2] is reported as 90% and the Activity [3] is reported as 90%. The Time [4] was 2.8 h, the Activity [5] was 90% and the Activity [6] was “inactive”. The Activity [7] was 90%, the Activity [8] was 90% and the Time [9] was 1.7 h. For the same compound, the Activity [10] was “inactive” and the Activity [11] was 90%.

Compound `OC(Cn1cncn1)(Cn1cncn1)c1ccc(F)cc1F` [FLUCONAZOLE] has an Activity [12] of 80%, an Activity [13] of 80% and an Activity [14] of 80%. It also gave an Activity [15] of 80%, an Activity [16] of 80% and an Activity [17] of 80%. It also gave an Activity [18] of 80%, an Activity [19] of 80% and an Activity [20] of 80%. The Activity [21] was 80%, the Activity [22] was 80% and the Activity [23] was 80%. The Activity [24] was 80%.

Compound `C[C@@H]1[C@H](O)[C@@H](C)/C=C/C=C/C=C/C=C/C=C/C=C/C=C/[C@H](O[C@@H]2O[C@H](C)[C@@H](O)[C@H](N)[C@@H]2O)C[C@@H]2O[C@](O)(C[C@@H](O)C[C@@H](O)[C@H](O)CC[C@@H](O)C[C@@H](O)CC(=O)O[C@H]1C)C[C@H](O)[C@H]2C(=O)O` [AMPHOTERICIN B] has an Activity [25] of 90%, an Activity [26] of 90% and an Activity [27] of 90%. The Activity [28] was 90%, the Activity [29] was 90% and the Activity [30] was 90%. The Activity [31] was 90%, the Activity [32] was 90% and the Activity [33] was 90%. The Activity [34] was 90%.

`C(=N\Nc1nc(-c2ccccc2)cs1)/C1CCCCC1` gave an Activity [35] of 90% and an Activity [36] of 90%.
